The results in this text go back to ChEMBL document CHEMBL2413065, “Design and synthesis of bicyclic heterocycles as potent γ-secretase modulators” (Bioorg Med Chem Lett, 2013).

The target of data set [1] is Gamma-secretase. As to the kind of experiment: Modulation of gamma-secretase (unknown origin) assessed as reduction of amyloid beta 42 level. Type of data set: protein-complex assay, Homo sapiens.
Data set [2] concerns Mus musculus. Kind of data set: Effect in mouse assessed as increase of amyloid beta 38 level at 30 mg/kg, po after 4 hrs by ELISA. (In general: ELISA stands for enzyme-linked immunosorbent assay.)
The target in another data set is Cytochrome P450 2D6 (Homo sapiens, UniProt P10635). Kind of data set: Inhibition of CYP2D6 (unknown origin).
Data set [3] is described as follows: Plasma concentration in mouse at 30 mg/kg, po after 4 hrs. Type of data set: ADME, organism-based. Also noted: dose 30 mg/kg, route oral. In a few lines:
(§1)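 Mice received 30 mg/kg orally. Plasma and brain were sampled at 4 h and analysed for compound by a qualified research LC-MS/MS method. The brain/plasma ratio was calculated from the two concentrations.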

Data set [4] deals with Mus musculus. Kind of data set: Antialzheimer activity in mouse assessed as reduction of amyloid beta-42 level at 30 mg/kg, po after 4 hrs by ELISA. Type of data set: functional. The procedure, abridged: (§2)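 Mice dosed orally at 30 mg/kg, n = 6. Brain Aβ peptides were measured by ELISA 4 h after dosing. Values are given as % change versus untreated animals.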
Data set [5] in a line: Drug metabolism in human liver microsomes at 1 uM after 15 mins. Type of data set: ADME, Microsome. The conditions noted are these: read-out: Drug metabolism. In a few lines: (§3)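 Compound at 1 μM was incubated with human or mouse liver microsomes for 15 min. The value is the % of compound metabolized.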
A general note: Liver microsomes are vesicles of endoplasmic reticulum, rich in cytochrome P450 enzymes.

For data set [6], the target named is Voltage-gated inwardly rectifying potassium channel KCNH2 (Homo sapiens, UniProt Q12809). Kind of data set: Binding affinity to human ERG.
The target in another data set is Cytochrome P450 2C19 (Homo sapiens, UniProt P33261). As to the kind of experiment: Inhibition of CYP2C19 (unknown origin).
Data set [7] is described as follows: Drug metabolism in mouse liver microsomes at 1 uM after 15 mins. It counts as ADME, Microsome. The conditions noted are these: read-out: Drug metabolism. The procedure, abridged: as §3
Another data set deals with T1, Cytochrome P450 1A2 (Homo sapiens, UniProt P05177).
T1 sequence (P05177 whole entry): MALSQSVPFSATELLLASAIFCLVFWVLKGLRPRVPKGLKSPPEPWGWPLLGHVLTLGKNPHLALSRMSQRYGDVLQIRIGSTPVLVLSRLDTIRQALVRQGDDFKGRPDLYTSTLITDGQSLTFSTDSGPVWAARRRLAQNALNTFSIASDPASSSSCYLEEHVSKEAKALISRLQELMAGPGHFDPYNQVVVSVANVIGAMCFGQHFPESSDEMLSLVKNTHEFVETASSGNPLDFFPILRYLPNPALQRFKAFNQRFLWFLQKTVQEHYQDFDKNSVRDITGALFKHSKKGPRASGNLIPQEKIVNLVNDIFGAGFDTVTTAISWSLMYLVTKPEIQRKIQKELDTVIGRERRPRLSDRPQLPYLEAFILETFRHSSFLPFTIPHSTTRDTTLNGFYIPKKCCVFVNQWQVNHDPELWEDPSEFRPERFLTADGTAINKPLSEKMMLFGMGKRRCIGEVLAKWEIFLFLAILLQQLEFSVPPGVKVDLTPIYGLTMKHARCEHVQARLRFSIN
Kind of data set: Inhibition of CYP1A2 (unknown origin).

Data set [8] can be described thus: Ratio of drug level in brain to plasma in mouse at 30 mg/kg, po after 4 hrs. It counts as ADME, organism-based. More on the design: dose 30 mg/kg, route oral. The conditions noted are these: read-out: BPR. In a few lines: as §1
A short description of data set [9]: Drug level in mouse brain at 30 mg/kg, po after 4 hrs. Type of data set: ADME, organism-based. Also noted: dose 30 mg/kg, route oral. The conditions noted are these: read-out: Drug uptake. The procedure, abridged:
as §1

A further data set has as its target hERG (KCNH2) (Homo sapiens, UniProt Q12809). As to the kind of experiment: Inhibition of human ERG at 3 uM by Patch-Xpress assay.
The target in a further data set is Cytochrome P450 2C9 (Homo sapiens, UniProt P11712). As to the kind of experiment: Inhibition of CYP2C9 (unknown origin).
In a further data set the target is Cytochrome P450 3A4 (Homo sapiens, UniProt P08684). Kind of data set: Inhibition of CYP3A4 (unknown origin).
Data set [10] relates to Mus musculus. Kind of data set: Antialzheimer activity in mouse assessed as reduction of total amyloid beta level at 30 mg/kg, po after 4 hrs by ELISA. Type of data set: functional. In a few lines:
as §2

In data set [11] the target is Gamma-secretase. Kind of data set: Modulation of gamma-secretase (unknown origin). It counts as protein-complex assay, Homo sapiens.
Data set [12] in a line: Fraction unbound in human plasma. It counts as ADME, cell-free. The procedure, abridged:
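Unbound fraction in human plasma, determined as binding to human plasma proteins.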

Data set [13] in a line: Fraction unbound in rat brain. It counts as ADME, tissue-based. The procedure, abridged: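 Unbound fraction in rat brain tissue, expressed as %.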
The test system of data set [14] is Canis familiaris. As to the kind of experiment: Antialzheimer activity in dog assessed as increase of amyloid beta 38 level in cerebrospinal fluid at 20 mg/kg, po after 8 hrs by ELISA. It counts as functional, Canis lupus familiaris. The procedure, abridged: (§4)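 Dogs received 20 mg/kg orally. CSF Aβ42 and Aβ38 were measured 8 h after dosing and expressed as % change.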

The test system of data set [15] is Canis familiaris. As to the kind of experiment: Hepatotoxicity in dog assessed as effect on bilirubin and alanine transaminase level at 20 mg/kg, po. The conditions noted are these: in vivo. Also noted: dose 20 mg/kg, route oral. Type of data set: toxicity, organism-based, Canis lupus familiaris.
Data set [16] concerns Canis familiaris. Kind of data set: Antialzheimer activity in dog assessed as reduction of amyloid beta 42 level in cerebrospinal fluid at 20 mg/kg, po after 8 hrs by ELISA. Type of data set: functional. The conditions noted are these: Canis lupus familiaris. In a few lines:
as §4

A short description of data set [17]: Plasma concentration in dog at 20 mg/kg, po after 8 hrs. Type of data set: ADME, organism-based, Canis lupus familiaris. Also noted: dose 20 mg/kg, route oral. In a few lines: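 Dogs received 20 mg/kg orally. Plasma compound concentration was measured at 8 h and reported in ng/mL and μM.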

The source made the active and inactive calls. The rule behind the calls is not given here.

Chain of Cytochrome P450 2D6 (P10635 whole entry): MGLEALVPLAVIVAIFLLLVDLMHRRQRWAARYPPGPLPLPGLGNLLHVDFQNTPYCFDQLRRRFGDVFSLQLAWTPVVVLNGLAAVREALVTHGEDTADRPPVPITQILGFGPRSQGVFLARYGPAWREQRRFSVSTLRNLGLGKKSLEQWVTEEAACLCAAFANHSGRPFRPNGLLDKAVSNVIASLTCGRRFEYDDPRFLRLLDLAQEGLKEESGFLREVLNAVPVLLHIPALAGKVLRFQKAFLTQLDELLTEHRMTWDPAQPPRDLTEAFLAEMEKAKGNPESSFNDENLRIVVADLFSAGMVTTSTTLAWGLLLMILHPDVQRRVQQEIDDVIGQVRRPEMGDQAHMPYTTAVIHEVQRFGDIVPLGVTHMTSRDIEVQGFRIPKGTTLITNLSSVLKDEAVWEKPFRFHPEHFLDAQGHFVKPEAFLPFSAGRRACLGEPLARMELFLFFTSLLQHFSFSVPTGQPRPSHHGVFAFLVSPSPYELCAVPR
Chain of Voltage-gated inwardly rectifying potassium channel KCNH2 (Q12809 whole entry): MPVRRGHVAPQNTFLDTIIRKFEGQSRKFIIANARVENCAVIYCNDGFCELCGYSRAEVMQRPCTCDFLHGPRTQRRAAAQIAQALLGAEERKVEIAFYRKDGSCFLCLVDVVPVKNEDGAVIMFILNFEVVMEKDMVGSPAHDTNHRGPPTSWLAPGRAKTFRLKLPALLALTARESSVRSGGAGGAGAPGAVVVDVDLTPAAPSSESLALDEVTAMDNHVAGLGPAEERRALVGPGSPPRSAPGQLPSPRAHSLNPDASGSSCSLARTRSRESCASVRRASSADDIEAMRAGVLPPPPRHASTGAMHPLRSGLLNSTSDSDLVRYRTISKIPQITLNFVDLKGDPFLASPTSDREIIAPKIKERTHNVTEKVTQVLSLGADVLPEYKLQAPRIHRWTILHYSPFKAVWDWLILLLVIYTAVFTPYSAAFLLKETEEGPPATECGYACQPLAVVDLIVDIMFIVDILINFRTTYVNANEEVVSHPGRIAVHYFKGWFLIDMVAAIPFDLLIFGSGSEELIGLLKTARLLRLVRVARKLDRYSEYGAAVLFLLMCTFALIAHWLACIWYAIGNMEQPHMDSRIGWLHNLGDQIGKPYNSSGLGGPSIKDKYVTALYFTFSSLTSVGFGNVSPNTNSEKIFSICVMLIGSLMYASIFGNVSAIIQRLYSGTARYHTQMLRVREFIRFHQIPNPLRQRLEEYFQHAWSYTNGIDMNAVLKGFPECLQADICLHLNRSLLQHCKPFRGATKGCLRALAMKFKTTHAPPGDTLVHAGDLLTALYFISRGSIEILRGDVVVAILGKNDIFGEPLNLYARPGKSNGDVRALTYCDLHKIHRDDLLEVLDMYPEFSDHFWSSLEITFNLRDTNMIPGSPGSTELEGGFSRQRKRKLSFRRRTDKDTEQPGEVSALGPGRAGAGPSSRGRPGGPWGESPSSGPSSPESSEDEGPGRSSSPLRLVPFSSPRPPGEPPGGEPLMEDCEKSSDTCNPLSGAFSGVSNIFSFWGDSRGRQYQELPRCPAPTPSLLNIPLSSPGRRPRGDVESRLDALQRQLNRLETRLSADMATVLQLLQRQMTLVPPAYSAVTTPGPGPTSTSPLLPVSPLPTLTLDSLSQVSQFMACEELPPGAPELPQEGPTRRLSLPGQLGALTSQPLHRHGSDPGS
Chain of hERG (KCNH2) (Q12809 whole entry): as above
Chain of Cytochrome P450 2C9 (P11712 whole entry): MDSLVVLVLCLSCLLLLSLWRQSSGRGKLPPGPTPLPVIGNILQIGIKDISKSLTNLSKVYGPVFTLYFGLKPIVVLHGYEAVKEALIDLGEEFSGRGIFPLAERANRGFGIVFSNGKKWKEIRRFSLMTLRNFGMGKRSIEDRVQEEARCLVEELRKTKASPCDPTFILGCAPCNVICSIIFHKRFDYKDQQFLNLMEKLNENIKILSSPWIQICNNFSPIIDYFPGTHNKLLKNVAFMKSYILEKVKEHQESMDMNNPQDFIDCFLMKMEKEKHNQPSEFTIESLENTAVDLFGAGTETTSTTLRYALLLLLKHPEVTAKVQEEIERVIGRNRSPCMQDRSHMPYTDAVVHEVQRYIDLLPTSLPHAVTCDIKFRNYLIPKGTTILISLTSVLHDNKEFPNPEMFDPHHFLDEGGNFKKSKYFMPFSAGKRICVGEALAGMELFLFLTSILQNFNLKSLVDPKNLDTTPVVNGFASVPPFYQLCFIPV
Chain of Cytochrome P450 3A4 (P08684 whole entry): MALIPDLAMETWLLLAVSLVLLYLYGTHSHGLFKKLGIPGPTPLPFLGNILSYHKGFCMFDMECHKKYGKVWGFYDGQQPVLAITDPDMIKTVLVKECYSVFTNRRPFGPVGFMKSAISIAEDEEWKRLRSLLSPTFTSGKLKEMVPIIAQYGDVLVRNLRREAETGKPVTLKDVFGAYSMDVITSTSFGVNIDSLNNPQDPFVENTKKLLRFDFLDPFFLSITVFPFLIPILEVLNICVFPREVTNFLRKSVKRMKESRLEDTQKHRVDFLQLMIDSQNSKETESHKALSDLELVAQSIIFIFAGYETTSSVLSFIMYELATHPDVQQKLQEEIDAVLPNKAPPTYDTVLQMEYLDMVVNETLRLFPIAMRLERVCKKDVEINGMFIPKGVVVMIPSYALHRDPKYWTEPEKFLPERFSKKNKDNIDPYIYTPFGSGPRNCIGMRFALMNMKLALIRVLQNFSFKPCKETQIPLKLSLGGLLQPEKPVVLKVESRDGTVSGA
Chain of Cytochrome P450 2C19 (P33261 whole entry): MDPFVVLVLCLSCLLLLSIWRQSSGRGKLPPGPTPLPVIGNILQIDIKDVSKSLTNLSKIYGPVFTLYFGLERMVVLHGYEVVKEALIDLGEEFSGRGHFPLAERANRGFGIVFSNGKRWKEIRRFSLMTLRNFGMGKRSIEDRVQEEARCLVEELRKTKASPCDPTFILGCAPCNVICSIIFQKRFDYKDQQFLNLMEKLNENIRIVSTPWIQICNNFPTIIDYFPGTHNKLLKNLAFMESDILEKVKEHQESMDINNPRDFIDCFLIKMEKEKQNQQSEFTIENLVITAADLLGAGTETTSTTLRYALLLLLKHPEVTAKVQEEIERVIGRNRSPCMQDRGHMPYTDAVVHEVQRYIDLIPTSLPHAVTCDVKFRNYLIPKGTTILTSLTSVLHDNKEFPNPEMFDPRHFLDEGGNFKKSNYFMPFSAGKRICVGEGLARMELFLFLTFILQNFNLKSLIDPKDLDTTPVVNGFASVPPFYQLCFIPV

As for `COc1cc(C(=O)N[C@@H](C)c2ccc(F)cc2)ccc1-n1cnc(C)c1`, on Gamma-secretase [1], the IC50 came to 2.6 µM.
On to `COc1cc(-c2nc3n(n2)CCO[C@H]3c2ccccc2C(F)(F)F)ccc1-n1cnc(C)c1`, for which the Increase % at 30 mg/kg in the data set on Mus musculus [2] worked out at 17%. Moreover, the IC50 was greater than 10 µM on Cytochrome P450 2D6; greater than 10 µM in data set [6]; 1.52 µM against Cytochrome P450 2C19; greater than 10 µM against Cytochrome P450 1A2; 0.071 µM on Gamma-secretase [1]; 8.43 µM against Cytochrome P450 2C9. At Cytochrome P450 3A4, this compound gave an IC50 of 1.1 µM. For the same compound, the concentration at 4 h stood at 3.6 µM in [3] and 3.36 µM in data set [9]. The inhibition in vivo at 30 mg/kg in the data set with Mus musculus [4] worked out at 22%. The metabolised at […], 1 µM in data set [5] came out at 5%; in data set [7] it was 6%. Further, the Kp at 4 h in [8] was 0.93. The same compound showed an inhibition at 3 µM against hERG (KCNH2) of 12%.
For the compound `COc1cc(-c2nc(Cc3ccc(F)cc3)n(C)n2)ccc1-n1cnc(C)c1`, the IC50 on Gamma-secretase [1] is 0.85 µM.
For `COc1cc(C(=O)NCc2cccc(-c3ccccc3)c2)ccc1-n1cnc(C)c1`, the concentration at 4 h in data set [3] was 11.9 µM; in data set [9] it was 2.7 µM. For the same compound, the figures for the inhibition in vivo at 30 mg/kg in the data set with Mus musculus [10] and in the data set with Mus musculus [4] were 3% and 12%, respectively. On Gamma-secretase [11], this compound registered an IC50 of 0.158 µM. Further, the Kp at 4 h in data set [8] was determined as 0.22.
As to `COc1cc(-c2nc(-c3ccc(F)cc3)nn2C)ccc1-n1cnc(C)c1`, on Gamma-secretase [1], the IC50 is 5.75 µM.
Same read-out and setting: for `COc1cc(-c2nc(C)n(-c3ccc(F)cc3)n2)ccc1-n1cnc(C)c1` the value was 0.77 µM.
On to `COc1cc(-c2nc(-c3ccc(F)cc3)n(C)n2)ccc1-n1cnc(C)c1`, for which the IC50 on Gamma-secretase [1] worked out at 0.62 µM.
Same read-out and setting: for `COc1cc(-c2nnc(-c3ccc(F)cc3)[nH]2)ccc1-n1cnc(C)c1` the value was 1.29 µM.
Turning to `COc1cc(-c2nc3n(n2)CCC[C@H]3c2ccc(F)cc2C)ccc1-n1cnc(C)c1`, the Increase % at 30 mg/kg in the data set on Mus musculus [2] came out at 59%. Besides, the concentration for half-maximal inhibition (IC50) is greater than 10 µM on Cytochrome P450 2D6; 7.9 µM in data set [6]; 9.24 µM at Cytochrome P450 2C19; greater than 10 µM against Cytochrome P450 1A2; 0.04 µM on Gamma-secretase [1]; 5.66 µM against Cytochrome P450 2C9. Moreover, the IC50 against Cytochrome P450 3A4 was found to be 6.94 µM. For the same compound, the concentration at 4 h in [3] came to 9.8 µM; in [9], 4.8 µM. The inhibition entry in the data set on Mus musculus [10] is “inactive”. Also, the figures for the fraction unbound in [12] and in data set [13] were 0.027 and 0.0092, respectively. The inhibition in vivo at 30 mg/kg in the data set on Mus musculus [4] worked out at 49%. Besides, the values for the metabolised at […], 1 µM in data set [5] and in data set [7] were 41% and 9%, respectively. Also, the Kp at 4 h in [8] turned out to be 0.5. For the same compound, the inhibition at 3 µM at hERG (KCNH2) came to 28%.
For `COc1cc(-c2nc3n(n2)CCC[C@@H]3c2ccc(F)cc2C)ccc1-n1cnc(C)c1`, the values for the IC50 (in data set [6]; on Gamma-secretase [1]) were 0.794 µM and 0.447 µM, respectively.
As for `COc1nc(-c2nc3n(n2)CCC[C@H]3c2ccccc2C(F)(F)F)ccc1-n1cnc(C)c1`, the Increase % at 30 mg/kg with Mus musculus [2] amounted to 66%. Besides, the 50% inhibitory concentration (IC50) was greater than 10 µM against Cytochrome P450 2D6; greater than 10 µM on Cytochrome P450 2C19; 0.028 µM at Gamma-secretase [1]; 8.51 µM against Cytochrome P450 2C9; greater than 10 µM on Cytochrome P450 3A4. In addition, the values for the concentration at 4 h in [3] and in [9] were 12.3 µM and 2.8 µM, respectively. The results for the Activity with Canis familiaris [14] and in the data set on Canis familiaris [15] were 28% and “Non-toxic”, respectively. Further, the values for the fraction unbound in data set [12] and in data set [13] were 0.085 and 0.022, respectively. The inhibition in vivo at 30 mg/kg in the data set on Mus musculus [4] was found to be 62%. Besides, the metabolised at […], 1 µM in data set [5] amounted to 10%; in data set [7] it was 6%. Further, in the data set on Canis familiaris [16], the inhibition in vivo at 20 mg/kg is 50%. Further, in data set [8], the Kp at 4 h was 0.23. For the same compound, the concentration at 8 h in [17] was determined as 19 µM.
Turning to `COc1cc(-c2nc3n(n2)CCCC3c2ccc(F)cc2C)ccc1-n1cnc(C)c1` (racemic), on Gamma-secretase [1], the IC50 was determined as 0.093 µM.
On to `COc1cc(-c2nc3n(n2)CCC[C@H]3c2ccccc2C(F)(F)F)ccc1-n1cnc(C)c1`, for which, in the data set on Mus musculus [2], the Increase % at 30 mg/kg was found to be 44%. Also, the concentration at 4 h was found to be 9.7 µM in [3] and 12.7 µM in data set [9]. For the same compound, in the data set with Mus musculus [4], the inhibition in vivo at 30 mg/kg turned out to be 46%. In addition, the metabolised at […], 1 µM in [5] stood at 13%; in [7], 7%. The IC50 in [6] was greater than 10 µM; on Gamma-secretase [1] it was 0.024 µM. The Kp at 4 h in data set [8] amounted to 1.29. Moreover, on hERG (KCNH2), the inhibition at 3 µM is 11%.
For `COc1cc(-c2nc3n(n2)CCCC3c2ccc(F)cc2)ccc1-n1cnc(C)c1` (racemic), the IC50 at Gamma-secretase [1] is 0.22 µM.

By IC50 is commonly meant the concentration needed to halve the response being measured. Usually inhibition in vivo stands for the percentage by which the read-out fell short of the control. Broadly, the inhibition is how much of the control response was suppressed. One may read the fraction unbound as the share of the substance not bound to proteins or other matrix. Low values mean extensive binding, high ones weak binding.
